Measured values published in ChEMBL document CHEMBL4049457, “Pentafluorosulfanyl-Substituted Benzopyran Analogues As New Cyclooxygenase-2 Inhibitors with Excellent Pharmacokinetics and Efficacy in Blocking Inflammation” (J Med Chem, 2017).

Experiments:
[1] = biological target: T1, Prostaglandin G/H synthase 2 (Homo sapiens, UniProt P35354); assay: Inhibition of recombinant human COX-2 preincubated for 15 mins followed by fluorometric substrate/heme addition for 15 mins subsequently incubated with arachidonic acid for 2 mins by fluorescence analysis
T1 sequence (P35354 whole entry): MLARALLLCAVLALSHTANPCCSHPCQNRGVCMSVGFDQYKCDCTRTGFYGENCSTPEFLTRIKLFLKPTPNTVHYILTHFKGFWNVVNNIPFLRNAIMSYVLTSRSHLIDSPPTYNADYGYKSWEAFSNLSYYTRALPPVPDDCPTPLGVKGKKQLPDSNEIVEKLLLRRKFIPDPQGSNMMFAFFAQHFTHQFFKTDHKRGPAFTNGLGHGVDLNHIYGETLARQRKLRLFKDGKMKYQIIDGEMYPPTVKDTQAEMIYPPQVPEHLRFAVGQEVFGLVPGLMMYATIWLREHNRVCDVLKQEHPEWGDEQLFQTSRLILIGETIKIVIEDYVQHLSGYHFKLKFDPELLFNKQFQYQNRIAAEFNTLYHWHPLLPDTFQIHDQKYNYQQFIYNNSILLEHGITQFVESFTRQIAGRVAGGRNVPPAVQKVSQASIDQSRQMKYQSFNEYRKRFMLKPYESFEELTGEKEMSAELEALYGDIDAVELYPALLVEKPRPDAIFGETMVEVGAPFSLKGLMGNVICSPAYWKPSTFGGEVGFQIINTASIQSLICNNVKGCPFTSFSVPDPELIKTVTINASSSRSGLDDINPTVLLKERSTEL

[2] = biological target: Prostaglandin G/H synthase 1 (Homo sapiens, UniProt P23219); assay: Inhibition of human COX-1 preincubated for 15 mins followed by fluorometric substrate/heme addition for 15 mins subsequently incubated with arachidonic acid for 2 mins by fluorescence analysis; assay type: ADME
Prostaglandin G/H synthase 1, sequence (P23219 whole entry): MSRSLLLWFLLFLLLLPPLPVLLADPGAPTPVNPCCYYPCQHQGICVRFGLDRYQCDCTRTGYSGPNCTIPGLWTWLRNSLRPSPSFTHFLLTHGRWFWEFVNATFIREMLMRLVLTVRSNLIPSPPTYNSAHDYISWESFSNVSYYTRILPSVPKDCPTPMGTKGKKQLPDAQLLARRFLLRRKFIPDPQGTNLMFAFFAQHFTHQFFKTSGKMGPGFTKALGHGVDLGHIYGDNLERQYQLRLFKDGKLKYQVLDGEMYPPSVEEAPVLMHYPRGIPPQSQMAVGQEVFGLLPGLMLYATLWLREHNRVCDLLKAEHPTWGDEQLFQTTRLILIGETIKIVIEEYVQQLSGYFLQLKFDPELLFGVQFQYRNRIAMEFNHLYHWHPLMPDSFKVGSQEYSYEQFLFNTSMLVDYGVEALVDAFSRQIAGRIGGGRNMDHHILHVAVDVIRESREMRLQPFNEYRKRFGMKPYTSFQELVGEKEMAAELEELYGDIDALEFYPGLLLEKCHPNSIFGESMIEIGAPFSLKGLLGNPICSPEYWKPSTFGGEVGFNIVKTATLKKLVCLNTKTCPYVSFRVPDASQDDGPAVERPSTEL

[3] = Half-life in Sprague-Dawley rat at 5 mg/kg, po administered via gastric gavage by LC-MS/MS analysis; assay type: ADME, organism-based; conditions: in vivo
[4] = biological target: Voltage-gated inwardly rectifying potassium channel KCNH2 (Homo sapiens, UniProt Q12809); assay: Binding affinity to human ERG up to 50 uM after 2 hrs by fluorescence polarization assay
Voltage-gated inwardly rectifying potassium channel KCNH2, sequence (Q12809 whole entry): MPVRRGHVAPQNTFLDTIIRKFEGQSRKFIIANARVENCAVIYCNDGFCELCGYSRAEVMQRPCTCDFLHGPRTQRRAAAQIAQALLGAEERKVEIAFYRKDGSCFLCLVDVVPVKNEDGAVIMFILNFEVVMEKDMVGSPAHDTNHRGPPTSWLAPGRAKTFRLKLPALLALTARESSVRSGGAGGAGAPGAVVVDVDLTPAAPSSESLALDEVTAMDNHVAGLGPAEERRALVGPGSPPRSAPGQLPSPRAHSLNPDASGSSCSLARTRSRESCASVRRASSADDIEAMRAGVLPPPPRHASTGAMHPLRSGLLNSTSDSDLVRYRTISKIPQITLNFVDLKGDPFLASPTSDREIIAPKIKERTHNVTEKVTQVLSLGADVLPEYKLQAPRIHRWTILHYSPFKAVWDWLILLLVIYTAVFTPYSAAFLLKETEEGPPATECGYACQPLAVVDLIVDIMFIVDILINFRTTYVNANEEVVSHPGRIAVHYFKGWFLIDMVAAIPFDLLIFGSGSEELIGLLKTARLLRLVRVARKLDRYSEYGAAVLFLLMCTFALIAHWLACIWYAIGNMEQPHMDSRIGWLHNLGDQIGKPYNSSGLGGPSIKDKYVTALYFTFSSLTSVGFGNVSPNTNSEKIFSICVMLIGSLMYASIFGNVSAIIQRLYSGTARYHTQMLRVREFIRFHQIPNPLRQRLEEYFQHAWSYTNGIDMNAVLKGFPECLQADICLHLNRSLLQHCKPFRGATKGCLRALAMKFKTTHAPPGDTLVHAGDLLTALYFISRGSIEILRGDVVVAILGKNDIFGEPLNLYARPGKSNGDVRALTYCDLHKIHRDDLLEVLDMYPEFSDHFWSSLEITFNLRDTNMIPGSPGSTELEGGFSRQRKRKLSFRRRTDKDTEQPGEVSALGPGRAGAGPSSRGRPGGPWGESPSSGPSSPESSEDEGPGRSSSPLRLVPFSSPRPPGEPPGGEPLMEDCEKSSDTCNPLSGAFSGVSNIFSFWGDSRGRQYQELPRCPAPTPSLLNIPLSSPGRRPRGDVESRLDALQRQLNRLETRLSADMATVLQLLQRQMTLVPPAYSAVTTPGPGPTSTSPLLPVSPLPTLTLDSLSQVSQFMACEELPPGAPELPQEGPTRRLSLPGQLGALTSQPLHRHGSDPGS
Method in brief: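 Fluorescence polarization tracer displacement kit: hERG membrane plus red tracer with compound or positive control, 2 h at room temperature, read with polarized excitation/emission filters; dofetilide-binding surrogate for hERG.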

[5] = Cmax in Sprague-Dawley rat at 5 mg/kg, iv by LC-MS/MS analysis; assay type: ADME, organism-based; set-up: dose 5 mg/kg, route intravenous; conditions: in vivo
[6] = AUC (0 to infinity) in Sprague-Dawley rat at 5 mg/kg, po administered via gastric gavage by LC-MS/MS analysis; assay type: ADME, organism-based; set-up: dose 5 mg/kg, route oral, time infinity; conditions: in vivo
[7] = tested on: Rattus norvegicus; assay: Antiarthritic activity in adjuvant-induced Lewis rat model of arthritis assessed as reduction in paw edema administered via oral gavage once daily starting from day 15 to 25 post adjuvant injection measured post last dose; assay type: functional; conditions: 360 h
Method in brief: (§1)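 Adjuvant arthritis in male Lewis rats (170–200 g): 1 mg heat-killed M. tuberculosis in 0.2 mL mineral oil into tail base; responders (left hind paw >0.375 mL above day 0 at day 14) randomized, n = 6/group. Oral gavage once daily in 0.5% methylcellulose at 0.1–10 mg/kg, days 15–24. Day 25: plethysmometer paw volume, limb scores 0–4 (total 0–16), movement 0–3; ED50 derived.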

[8] = Half-life in Sprague-Dawley rat at 5 mg/kg, iv by LC-MS/MS analysis; assay type: ADME, organism-based; conditions: in vivo
[9] = tested on: Rattus norvegicus; assay: Antiarthritic activity in adjuvant-induced Lewis rat model of arthritis assessed as inhibition of paw edema score at 10 mg/kg administered via oral gavage every 5 days starting from day 15 to 25 post adjuvant injection measured post last dose; assay type: functional
Method in brief: (§2)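 Lewis male rats (170–200 g) given 1 mg heat-killed M. tuberculosis in 0.2 mL mineral oil at tail base; rats with left hind paw volume increase >0.375 mL by day 14 selected. Compound dosed orally at 10 mg/kg every 5 days from day 15 (two doses). Scored day 25: paw volume, arthritis 0–16 (erythema/swelling), movement 0–3.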

[10] = tested on: Rattus norvegicus; assay: Antiarthritic activity in adjuvant-induced Lewis rat model of arthritis assessed as inhibition of arthritis score at 10 mg/kg administered via oral gavage every 5 days starting from day 15 to 25 post adjuvant injection measured post last dose; assay type: functional; method in brief: as §2
[11] = tested on: Rattus norvegicus; assay: Antiarthritic activity in adjuvant-induced Lewis rat model of arthritis assessed as reduction in arthritis score administered via oral gavage once daily starting from day 15 to 25 post adjuvant injection measured post last dose; assay type: functional; conditions: 360 h; method in brief: as §1
[12] = Tmax in Sprague-Dawley rat at 5 mg/kg, po administered via gastric gavage by LC-MS/MS analysis; assay type: ADME, organism-based; conditions: in vivo
[13] = Tmax in Sprague-Dawley rat at 5 mg/kg, iv by LC-MS/MS analysis; assay type: ADME, organism-based; conditions: in vivo
[14] = tested on: Rattus norvegicus; assay: Antiinflammatory activity in carrageenan induced Sprague-Dawley rat model of inflammation assessed as reduction in paw edema administered via po 0.5 hrs prior to carrageenan challenge measured 1 to 4 hrs post challenge by plethysmometer; assay type: functional
Method in brief: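 Male SD rats dosed orally in 0.5% carboxymethyl cellulose at 1, 3, 10, 30, 100 mg/kg (n = 6), vehicle control, 0.5 h before carrageenan into right hind paw. Paw volume by water-displacement plethysmometer before and after injection; percent inhibition from paw-volume increment versus controls; ED50 fitted.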

[15] = tested on: Rattus norvegicus; assay: Antiinociceptive activity in carrageenan induced Sprague-Dawley rat model of pain assessed as reversal of paw thermal hyperalgesia administered via po 0.5 hrs prior to carrageenan challenge measured 3 hrs post challenge; assay type: functional
Method in brief: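 Male SD rats (180–220 g), 0.2 mL 3% λ-carrageenan subcutaneously into right hind paw; oral dosing in 0.5% carboxymethyl cellulose at 1–100 mg/kg (n = 6) 0.5 h before.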

[16] = tested on: Rattus norvegicus; assay: Antiarthritic activity in adjuvant-induced Lewis rat model of arthritis assessed as reduction in movement disorder administered via oral gavage once daily starting from day 15 to 25 post adjuvant injection measured post last dose; assay type: functional; conditions: 360 h; method in brief: as §1
[17] = AUC (0 to infinity) in Sprague-Dawley rat at 5 mg/kg, iv by LC-MS/MS analysis; assay type: ADME, organism-based; set-up: dose 5 mg/kg, time infinity, route intravenous; conditions: in vivo
[18] = tested on: Rattus norvegicus; assay: Antiarthritic activity in adjuvant-induced Lewis rat model of arthritis assessed as inhibition of movement disorder score at 10 mg/kg administered via oral gavage every 5 days starting from day 15 to 25 post adjuvant injection measured post last dose; assay type: functional; method in brief: as §2
[19] = tested on: Rattus norvegicus; assay: Antiinflammatory activity in carrageenan induced Sprague-Dawley rat model of inflammation assessed as reduction in PGE2 levels in air pouch administered via po 1 hr prior to carrageenan challenge measured 3 hrs post challenge by ELISA; assay type: functional
Method in brief: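 Male SD rats; 20 mL sterile air injected subcutaneously in back. Oral dosing in 0.5% carboxymethyl cellulose at 0.03–10 mg/kg (n = 6), vehicle control; 1 h later 6 mL 1% carrageenan into pouch (one day after pouch formation).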

[20] = (§3) Protein binding in human plasma at 10 uM after 5 hrs by rapid equilibrium dialysis; assay type: ADME, cell-free; conditions: read-out: PPB (converted)
Method in brief: (§4)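 Rapid equilibrium dialysis against human plasma for 5 h; drug in plasma and buffer chambers quantified by LC/MS; bound % = [1 − (buffer/plasma concentration)] × 100, n = 3.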

[21] = Oral bioavailability in Sprague-Dawley rat at 5 mg/kg administered via gastric gavage by LC-MS/MS analysis; assay type: ADME, organism-based; conditions: in vivo
[22] = Cmax in Sprague-Dawley rat at 5 mg/kg, po administered via gastric gavage by LC-MS/MS analysis; assay type: ADME, organism-based; set-up: dose 5 mg/kg, route oral; conditions: in vivo
[23] = tested on: Plasma; assay: as §3; assay type: ADME, cell-free; conditions: 5 h, 10 µM; method in brief: as §4

O=CC1=Cc2cc(S(F)(F)(F)(F)F)ccc2OC1C(F)(F)F (centres undefined)
IC50 [1]: > 10000 nM
IC50 [2]: > 10000 nM

O=C(O)C1=Cc2cc(S(F)(F)(F)(F)F)ccc2OC1C(F)(F)F (centres undefined)
half-life [3]: 12.5 h
Activity [4]: Not Active
Cmax [5]: 31700 ng/mL
AUC(0-inf) [6]: 414 µg·h/mL
IC50 [1]: 18 nM
ED50 [7]: 0.093 mg/kg
half-life [8]: 17.3 h
inhibition in vivo at 10 mg/kg [9]: 66.9%
inhibition in vivo at 10 mg/kg [10]: 69.6%
ED50 [11]: 0.094 mg/kg
Tmax [12]: 7.75 h
Tmax [13]: 1.98 min
Activity [14]: Dose-dependent effect
ED50 [14]: 4 mg/kg
Activity [15]: Dose-dependent effect
ED50 [15]: 2.8 mg/kg
ED50 [16]: 0.12 mg/kg
IC50 [2]: > 10000 nM
AUC(0-inf) [17]: 364 µg·h/mL
inhibition in vivo at 10 mg/kg [18]: 79.2%
Activity [19]: Dose-dependent effect
ED50 [19]: 0.37 mg/kg
fraction unbound at 5 h, 10 µM [20]: 0.001
bioavailability [21]: 100 to 114%
Cmax [22]: 15300 ng/mL

CN(C)CCCN1c2ccccc2Sc2ccc(Cl)cc21.Cl [CHLORPROMAZINE HYDROCHLORIDE]
PPB [23]: 99.82%

O=C(O)C1=Cc2cc(S(F)(F)(F)(F)F)ccc2O[C@@H]1C(F)(F)F
Activity [4]: Not Active
IC50 [1]: 10 nM
IC50 [2]: > 30000 nM
fraction unbound at 5 h, 10 µM [20]: 0.0004

CCc1cc(S(F)(F)(F)(F)F)cc2c1OC(C(F)(F)F)C(C(=O)O)=C2 (centres undefined)
Activity [4]: Not Active
IC50 [1]: 60 nM
IC50 [2]: > 10000 nM

O=CC1=Cc2cc(S(F)(F)(F)(F)F)cc(Br)c2OC1C(F)(F)F (centres undefined)
IC50 [1]: > 10000 nM
IC50 [2]: > 10000 nM

O=C(O)C1=Cc2cc(S(F)(F)(F)(F)F)cc(Br)c2O[C@H]1C(F)(F)F
IC50 [1]: 340 nM
IC50 [2]: > 10000 nM
fraction unbound at 5 h, 10 µM [20]: 0.0005

O=C(O)C1=Cc2cc(S(F)(F)(F)(F)F)cc(Br)c2OC1C(F)(F)F (racemic)
IC50 [1]: 56 nM
IC50 [2]: > 10000 nM

O=C(O)C1=Cc2cc(S(F)(F)(F)(F)F)ccc2O[C@H]1C(F)(F)F
IC50 [1]: 302 nM
IC50 [2]: > 10000 nM

O=C(O)C1=Cc2ccc(S(F)(F)(F)(F)F)cc2OC1C(F)(F)F (centres undefined)
IC50 [1]: > 10000 nM
IC50 [2]: > 10000 nM
fraction unbound at 5 h, 10 µM [20]: 0.0006

Cc1cc(S(F)(F)(F)(F)F)cc2c1OC(C(F)(F)F)C(C(=O)O)=C2 (centres undefined)
Activity [4]: Not Active
IC50 [1]: 26 nM
IC50 [2]: > 10000 nM
fraction unbound at 5 h, 10 µM [20]: 0.0005

O=C(O)C1=Cc2cc(S(F)(F)(F)(F)F)cc(Br)c2O[C@@H]1C(F)(F)F
IC50 [1]: 8 nM
IC50 [2]: > 10000 nM
fraction unbound at 5 h, 10 µM [20]: 0.0009

O=C(O)C1=Cc2cc(S(F)(F)(F)(F)F)cc(Cc3ccccc3)c2OC1C(F)(F)F (centres undefined)
IC50 [1]: > 100000 nM
IC50 [2]: > 10000 nM

CCCc1cc(S(F)(F)(F)(F)F)cc2c1OC(C(F)(F)F)C(C(=O)O)=C2 (centres undefined)
Activity [4]: Not Active
IC50 [1]: 46 nM
IC50 [2]: > 10000 nM

CCCCc1cc(S(F)(F)(F)(F)F)cc2c1OC(C(F)(F)F)C(C(=O)O)=C2 (centres undefined)
Activity [4]: Not Active
IC50 [1]: 190 nM
IC50 [2]: > 10000 nM
fraction unbound at 5 h, 10 µM [20]: 0.0008

Cc1ccc(-c2cc(C(F)(F)F)nn2-c2ccc(S(N)(=O)=O)cc2)cc1 [CELECOXIB]
ED50 [7]: 1.6 mg/kg
ED50 [11]: 0.71 mg/kg
ED50 [14]: 2.8 mg/kg
ED50 [15]: 5 mg/kg
ED50 [16]: 9.2 mg/kg
ED50 [19]: 0.69 mg/kg
